The source made the active and inactive calls. No cut-off for these calls is given here. Where a SMILES comes first, the peptide text is derived from it. Bridges are numbered along the chain shown (N, C = ends).
Assays:
[1] = target: T1, L-lactate dehydrogenase A chain (Homo sapiens, UniProt P00338); assay: Inhibition of recombinant full length N-terminal His-tagged human LDHA expressed in Escherichia coli using pyruvate as substrate and NADH as cofactor incubated for 2 hrs by fluorescence assay
Procedure, shortened: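 Reassociation activity assay: 900 nM LDHA stock in phosphate pH 7.4/EDTA/0.05% BSA, acidified 2 min with glycine pH 2.5/BSA. Peptide added in 0.25 M phosphate pH 7.6 and incubated 2 h at RT. Aliquot diluted, then pyruvate (3 mM final) and NADH (0.3 mM final) added. IC50 from dose-response fit.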

[2] = target: T1, L-lactate dehydrogenase A chain; assay: Inhibition of recombinant full length N-terminal His-tagged human LDHA oligomerization expressed in Escherichia coli at 150 uM at pH 2.5 to 7.4 measured after 2 hrs by SDS-PAGE analysis
Procedure, shortened: (§1)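 Oligomer state: LDHA (1.3 µM) acidified 2 min with 0.1 M glycine pH 2.5, then peptide added in 0.25 M phosphate pH 7.6, 1 mM EDTA, for 2 h at RT. Cross-linked with glutaraldehyde (5% stock), heated 3 min at 85 °C in LDS buffer, and run on 4–12% Bis-Tris gel in MES buffer.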

[3] = target: T1, L-lactate dehydrogenase A chain; assay: Inhibition of recombinant full length N-terminal His-tagged human LDHA oligomerization expressed in Escherichia coli at 90 to 150 uM at pH 2.5 to 7.4 measured after 2 hrs by SDS-PAGE analysis; details: dose 90-150 µM; procedure, shortened: as §1
[4] = target: T1, L-lactate dehydrogenase A chain; assay: Binding affinity to recombinant full length N-terminal His-tagged human LDHA expressed in Escherichia coli assessed as reduction in fluorecence polarization measured after 2 hrs by Alexa Fluor 488 based fluorescence polarization assay
Procedure, shortened: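 Competition FP: LDH5 held 2 min in 0.1 M glycine pH 2.5, then inhibitor added at the reassociation step with Alexa488-labeled cGm peptide (final 12 nM) in 0.25 M phosphate pH 7.6, 1 mM EDTA, with 152.5 nM LDH5. Incubated 2 h at room temperature. FP read at ex 485/em 520 nm. 100% set by probe plus LDH5 alone.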

[5] = target: T1, L-lactate dehydrogenase A chain; assay: Binding affinity to recombinant full length N-terminal His-tagged human LDHA expressed in Escherichia coli assessed as reduction in fluorecence recovery measured after 2 hrs by tryptophan fluorescence emission assay
Procedure, shortened: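 Intrinsic Trp fluorescence: 4 µM LDHA (stock) dissociated 2 min in 0.1 M glycine pH 2.5, then peptide added in 0.25 M phosphate pH 7.6, 1 mM EDTA. No-LDHA blank subtracted. Zero set at pH 2.5 and maximum at the pH 2.5→7.4 control. LDH5 final 0.6 µM.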

Structure (SMILES)	IC50 [1]	other results
CC(C)C[C@@H]1NC(=O)[C@H](CCCNC(=N)N)NC(=O)[C@H](CCCNC(=N)N)NC(=O)[C@@H](NC(=O)CN)CSSC[C@@H](C(=O)N[C@@H](CCCNC(=N)N)C(=O)NCC(=O)N[C@@H](CCCNC(=N)N)C(=O)O)NC(=O)[C@H](C(C)C)NC(=O)[C@H]([C@@H](C)O)NC(=O)[C@H](Cc2ccccc2)NC(=O)[C@@H]2CSSC[C@H](NC1=O)C(=O)N[C@@H](Cc1ccc(O)cc1)C(=O)N[C@@H](CCCCN)C(=O)N[C@@H](CCC(N)=O)C(=O)N[C@@H](CCCNC(=N)N)C(=O)N2	24 µM	–
CC(C)C[C@@H]1NC(=O)[C@H](CCCNC(=N)N)NC(=O)[C@H](CCCNC(=N)N)NC(=O)[C@@H](NC(=O)CN)CSSC[C@@H](C(=O)N[C@@H](CCCNC(=N)N)C(=O)NCC(=O)N[C@@H](CCCNC(=N)N)C(=O)O)NC(=O)[C@H](C(C)C)NC(=O)[C@H]([C@@H](C)O)NC(=O)[C@H](Cc2ccccc2)NC(=O)[C@@H]2CSSC[C@H](NC1=O)C(=O)N[C@@H]([C@@H](C)O)C(=O)NCC(=O)N[C@@H](CCC(N)=O)C(=O)N[C@@H](CCCNC(=N)N)C(=O)N2	> 40 µM	–
CC(C)C[C@@H]1NC(=O)[C@H](CCCNC(=N)N)NC(=O)[C@H](CCCNC(=N)N)NC(=O)[C@@H](NC(=O)CN)CSSC[C@@H](C(=O)N[C@@H](CCCNC(=N)N)C(=O)NCC(=O)N[C@@H](CCCNC(=N)N)C(=O)O)NC(=O)[C@H](C(C)C)NC(=O)[C@H]([C@@H](C)O)NC(=O)[C@H](Cc2ccccc2)NC(=O)[C@@H]2CSSC[C@H](NC1=O)C(=O)N[C@@H](Cc1ccc(O)cc1)C(=O)N[C@@H](CCCNC(=N)N)C(=O)N[C@@H](Cc1ccccc1)C(=O)N[C@@H](Cc1c[nH]c3ccccc13)C(=O)N2 (H-GCRRLCYRFWCFTVCRGR-OH; disulfide 2-15, 6-11)	2.5 µM	inhibition [2]: Active; inhibition [3]: Active; Activity [4]: Dose-Dependent Effect
CC(C)C[C@@H]1NC(=O)[C@H](CCCNC(=N)N)NC(=O)[C@H](CCCNC(=N)N)NC(=O)[C@@H](NC(=O)CN)CSSC[C@@H](C(=O)N[C@@H](CCCNC(=N)N)C(=O)NCC(=O)N[C@@H](CCCNC(=N)N)C(=O)O)NC(=O)[C@H](C(C)C)NC(=O)[C@H]([C@@H](C)O)NC(=O)[C@H](Cc2ccccc2)NC(=O)[C@@H]2CSSC[C@H](NC1=O)C(=O)N[C@@H](CC(=O)O)C(=O)N[C@@H](CCCNC(=N)N)C(=O)N[C@@H](Cc1ccccc1)C(=O)N[C@@H](C)C(=O)N2 (H-GCRRLCDRFACFTVCRGR-OH; disulfide 2-15, 6-11)	> 40 µM	Activity [5]: inactive
CC(=O)N1CCC[C@H]1C(=O)N[C@H](C(=O)N[C@@H](CCC(N)=O)C(=O)N[C@@H](CCCNC(=N)N)C(=O)N[C@H](C(=O)NCC(N)=O)[C@@H](C)O)C(C)C	> 40 µM	–
CC(C)C[C@@H]1NC(=O)[C@H](CCCNC(=N)N)NC(=O)[C@H](CCCNC(=N)N)NC(=O)[C@@H](NC(=O)CN)CSSC[C@@H](C(=O)N[C@@H](CCCNC(=N)N)C(=O)NCC(=O)N[C@@H](CCCNC(=N)N)C(=O)O)NC(=O)[C@H](C(C)C)NC(=O)[C@H]([C@@H](C)O)NC(=O)[C@H](Cc2ccccc2)NC(=O)[C@@H]2CSSC[C@H](NC1=O)C(=O)N[C@@H](Cc1c[nH]c3ccccc13)C(=O)N[C@@H](Cc1ccccc1)C(=O)N[C@@H](CCCNC(=N)N)C(=O)N[C@@H](Cc1ccc(O)cc1)C(=O)N2	4.5 µM	–
CC(C)C[C@@H]1NC(=O)[C@H](CCCNC(=N)N)NC(=O)[C@H](CCCNC(=N)N)NC(=O)[C@@H](NC(=O)CN)CSSC[C@@H](C(=O)N[C@@H](CCCNC(=N)N)C(=O)NCC(=O)N[C@@H](CCCNC(=N)N)C(=O)O)NC(=O)[C@H](C(C)C)NC(=O)[C@H](CCC(N)=O)NC(=O)[C@H](CCCNC(=N)N)NC(=O)[C@@H]2CSSC[C@H](NC1=O)C(=O)N[C@@H](Cc1ccc(O)cc1)C(=O)N[C@@H](CCCCN)C(=O)N[C@@H](CCC(N)=O)C(=O)NCC(=O)N2	41.4 µM	–
CC[C@H](C)[C@H](NC(=O)CNC(=O)[C@H](CC(N)=O)NC(=O)[C@H](CCC(N)=O)NC(C)=O)C(=O)N[C@@H](CO)C(=O)N[C@@H](CC(=O)O)C(=O)N[C@@H](CC(C)C)C(=O)N[C@H](C(=O)N[C@@H](CCCCN)C(N)=O)C(C)C	> 40 µM	–
CC[C@H](C)[C@@H]1NC(=O)CNC(=O)[C@H](CCCNC(=N)N)NC(=O)[C@H](Cc2ccc(O)cc2)NC(=O)[C@@H]2CSSC[C@H](NC1=O)C(=O)N[C@@H](C(C)C)C(=O)N[C@@H]([C@@H](C)O)C(=O)N[C@@H](Cc1ccc(O)cc1)C(=O)N[C@H](C(=O)N[C@@H](CCCNC(=N)N)C(=O)NCC(=O)N[C@@H](CCCNC(=N)N)C(=O)O)CSSC[C@H](NC(=O)CN)C(=O)N[C@@H](CCCNC(=N)N)C(=O)N[C@@H](CCCNC(=N)N)C(=O)N[C@@H](CC(C)C)C(=O)N2 (H-GCRRLCYRGICVTYCRGR-OH; disulfide 2-15, 6-11)	24.8 µM	Activity [5]: Dose-Dependent Effect
CC(=O)NCC(=O)N[C@@H](CC(N)=O)C(=O)N[C@@H](Cc1ccc(O)cc1)C(=O)N[C@H](C(=O)N[C@@H](Cc1c[nH]c2ccccc12)C(=O)N[C@@H](CC(C)C)C(N)=O)[C@@H](C)O	> 40 µM	–
CC[C@H](C)[C@@H]1NC(=O)CNC(=O)[C@H](CCCNC(=N)N)NC(=O)[C@H](Cc2ccc(O)cc2)NC(=O)[C@@H]2CSSC[C@H](NC1=O)C(=O)N[C@@H](Cc1ccc(O)cc1)C(=O)N[C@@H](CCCNC(=N)N)C(=O)N[C@@H](CCCNC(=N)N)C(=O)N[C@H](C(=O)N[C@@H](CCCNC(=N)N)C(=O)NCC(=O)O)CSSC[C@H](NC(=O)[C@H](Cc1c[nH]c3ccccc13)NC(=O)[C@@H](N)CCCCN)C(=O)N[C@@H](Cc1ccccc1)C(=O)N[C@@H](CCCNC(=N)N)C(=O)N[C@@H](C(C)C)C(=O)N2	29.1 µM	–
CC(C)C[C@@H]1NC(=O)[C@H](CCCNC(=N)N)NC(=O)[C@H](CCCNC(=N)N)NC(=O)[C@@H](NC(=O)CN)CSSC[C@@H](C(=O)N[C@@H](CCCNC(=N)N)C(=O)NCC(=O)N[C@@H](CCCNC(=N)N)C(=O)O)NC(=O)[C@H](Cc2ccc(O)cc2)NC(=O)[C@H]([C@@H](C)O)NC(=O)[C@H](C(C)C)NC(=O)[C@@H]2CSSC[C@H](NC1=O)C(=O)N[C@@H](Cc1ccc(O)cc1)C(=O)N[C@@H](CCCCN)C(=O)N[C@@H](CCC(N)=O)C(=O)N[C@@H](CCCNC(=N)N)C(=O)N2	36.6 µM	–
CC[C@H](C)[C@@H]1NC(=O)[C@H](Cc2ccc(O)cc2)NC(=O)[C@H](CC(N)=O)NC(=O)[C@@H]2CSSC[C@H](NC(=O)[C@H](CC(C)C)NC(=O)[C@H](CCCNC(=N)N)NC(=O)[C@H](CCCNC(=N)N)NC(=O)[C@@H](NC(=O)CN)CSSC[C@@H](C(=O)N[C@@H](CCCNC(=N)N)C(=O)NCC(=O)N[C@@H](CCCNC(=N)N)C(=O)O)NC1=O)C(=O)N[C@@H](Cc1ccc(O)cc1)C(=O)N[C@@H](CCCCN)C(=O)N[C@@H](CCC(N)=O)C(=O)N[C@@H](CC(C)C)C(=O)N2	> 40 µM	–
CC(C)C[C@@H]1NC(=O)[C@H](CCCNC(=N)N)NC(=O)[C@H](CCCNC(=N)N)NC(=O)[C@@H](NC(=O)CN)CSSC[C@@H](C(=O)N[C@@H](CCCNC(=N)N)C(=O)NCC(=O)N[C@@H](CCCNC(=N)N)C(=O)O)NC(=O)[C@H](C(C)C)NC(=O)[C@H](CC(C)C)NC(=O)[C@H](CC(=O)O)NC(=O)[C@@H]2CSSC[C@H](NC1=O)C(=O)N[C@@H](Cc1ccc(O)cc1)C(=O)N[C@@H](CCCCN)C(=O)N[C@@H](CCC(N)=O)C(=O)N[C@@H](CCCNC(=N)N)C(=O)N2	27.3 µM	–
CC(C)C[C@@H]1NC(=O)[C@H](CCCNC(=N)N)NC(=O)[C@H](CCCNC(=N)N)NC(=O)[C@@H](NC(=O)CN)CSSC[C@@H](C(=O)N[C@@H](CCCNC(=N)N)C(=O)NCC(=O)N[C@@H](CCCNC(=N)N)C(=O)O)NC(=O)[C@H](C(C)C)NC(=O)[C@H]([C@@H](C)O)NC(=O)[C@H](Cc2ccccc2)NC(=O)[C@@H]2CSSC[C@H](NC1=O)C(=O)N[C@@H](CC(=O)O)C(=O)N[C@@H](CCCNC(=N)N)C(=O)N[C@@H](Cc1ccccc1)C(=O)N[C@@H](Cc1c[nH]c3ccccc13)C(=O)N2	10.4 µM	–
